Test results published in ChEMBL document CHEMBL1122413, “Chloralanyl and propargylglycyl dipeptides. Suicide substrate containing antibacterials” (1983).
Values after ≈ are worked out from the molar mass of the structure shown.

Experiments:
Klebsiella aerogenes = experiment: Minimum inhibitory concentration against Enterobacter aerogenes; format: functional
Method in brief: (§1)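 Agar dilution on defined peptide susceptibility medium with peptide in serial twofold dilutions. Strains subcultured on blood or chocolate agar. Inoculum from overnight culture in liquid peptide medium, diluted to approx 1×10^7 cfu/mL, applied by Steers replicator. Plates incubated overnight at 37 °C. MIC taken as lowest concentration permitting fewer than ten colonies at 16–18 h.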

Escherichia coli = experiment: Minimum inhibitory concentration against Escherichia coli; format: functional; method in brief: as §1
Streptococcus agalactiae = experiment: Minimum inhibitory concentration against Streptococcus agalactiae; format: functional
Method in brief: (§2)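 Agar dilution on defined peptide susceptibility medium with hemin (25 μg/mL), NAD (25 μg/mL) and Isovitalex (1%) added, peptide in serial twofold dilutions. Colonies from overnight chocolate or blood agar resuspended in liquid peptide medium to 10⁸ cfu/mL, applied by Steers replicator. Incubation overnight at 37 °C under 7% CO₂. MIC: lowest concentration giving fewer than ten colonies at 16–18 h.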

Haemophilus influenzae = experiment: Minimum inhibitory concentration against Hemophilus influenzae; format: functional; method in brief: as §2
Proteus mirabilis = experiment: Minimum inhibitory concentration against Proteus mirabilis; format: functional; method in brief: as §1
Enterococcus faecalis = experiment: Minimum inhibitory concentration against Streptococcus faecalis; format: functional; method in brief: as §1
Streptococcus pyogenes = experiment: Minimum inhibitory concentration against Streptococcus pyogenes; format: functional; method in brief: as §2
Klebsiella pneumoniae = experiment: Minimum inhibitory concentration against Klebsiella pneumoniae; format: functional; method in brief: as §1
[1] = test system: Staphylococcus epidermidis; experiment: Minimum inhibitory concentration against Staphylococcus epidermidis; format: functional; method in brief: as §1
Enterobacter cloacae = experiment: Minimum inhibitory concentration against Enterobacter cloacae; format: functional; method in brief: as §1
Pseudomonas aeruginosa = experiment: Minimum inhibitory concentration against Pseudomonas aeruginosa; format: functional; method in brief: as §1
Morganella morganii = experiment: Minimum inhibitory concentration against Morganella morganii; format: functional; method in brief: as §1
Staphylococcus aureus = experiment: Minimum inhibitory concentration against Staphylococcus aureus; format: functional; method in brief: as §1
Serratia marcescens = experiment: Minimum inhibitory concentration against Serratia marcescens; format: functional; method in brief: as §1
Shigella flexneri = experiment: Minimum inhibitory concentration against Shigella flexneri; format: functional; method in brief: as §1
Salmonella typhimurium = experiment: Minimum inhibitory concentration against Salmonella Typhimurium; format: functional, Salmonella enterica subsp. enterica serovar Typhimurium; conditions: Salmonella enterica; method in brief: as §1

| Compound | MIC (Klebsiella aerogenes) [mg/L] | MIC (Escherichia coli) [mg/L] | MIC (Streptococcus agalactiae) [mg/L] | MIC (Haemophilus influenzae) [mg/L] | MIC (Proteus mirabilis) [mg/L] | MIC (Enterococcus faecalis) [mg/L] | MIC (Streptococcus pyogenes) [mg/L] | MIC (Klebsiella pneumoniae) [mg/L] | MIC [1] [mg/L] | MIC (Enterobacter cloacae) [mg/L] | MIC (Pseudomonas aeruginosa) [mg/L] | MIC (Morganella morganii) [mg/L] | MIC (Staphylococcus aureus) [mg/L] | MIC (Serratia marcescens) [mg/L] | MIC (Shigella flexneri) [mg/L] | MIC (Salmonella typhimurium) [mg/L] |
| --- | --- | --- | --- | --- | --- | --- | --- | --- | --- | --- | --- | --- | --- | --- | --- | --- |
| N[C@H](CCl)C(=O)O | 12.5 (≈ 101 µM) | 6.25 (≈ 50.6 µM) | 12.5 (≈ 101 µM) | 6.25 (≈ 50.6 µM) | > 100 | 50 (≈ 405 µM) | 12.5 (≈ 101 µM) | 100 (≈ 809 µM) | 25 (≈ 202 µM) | 100 (≈ 809 µM) | > 100 | > 100 | 12.5 (≈ 101 µM) | 25 (≈ 202 µM) | 50 (≈ 405 µM) | 100 (≈ 809 µM) |
| C#CC[C@H](NC(=O)[C@@H](N)CCl)C(=O)O.O=C(O)C(F)(F)F | 25 | 3.12 | 0.39 | 1.56 | > 100 | 3.12 | 25 | > 100 | 0.05 | 25 | > 100 | > 100 | 0.1 | > 100 | 3.12 | > 100 |
| C#CC[C@@H](NC(=O)[C@H](C)N)C(=O)O.O=C(O)C(F)(F)F | > 100 | > 100 | > 100 | > 100 | > 100 | > 100 | > 100 | > 100 | > 100 | > 100 | > 100 | > 100 | > 100 | > 100 | > 100 | > 100 |
| CCC[C@H](N)C(=O)N[C@@H](CCl)C(=O)O.O=C(O)C(F)(F)F | > 100 | 1.56 | 0.2 | 0.78 | 12.5 | 0.39 | > 100 | > 100 | 0.025 | 6.25 | > 100 | 50 | 0.025 | > 100 | > 100 | > 100 |
| C#CCC(NC(=O)[C@H](C)N)C(=O)O.O=C(O)C(F)(F)F (stereo not given in full) | > 100 | > 100 | 50 | > 100 | > 100 | > 100 | > 100 | > 100 | 3.12 | > 100 | > 100 | > 100 | > 100 | > 100 | > 100 | > 100 |
| C#CCC(NC(=O)[C@H](N)CCl)C(=O)O.O=C(O)C(F)(F)F (stereo not given in full) | > 100 | > 100 | > 100 | > 100 | > 100 | > 100 | > 100 | > 100 | > 100 | > 100 | > 100 | > 100 | > 100 | > 100 | > 100 | > 100 |
| C#CC[C@H](N)C(=O)N[C@@H](C)C(=O)O.O=C(O)C(F)(F)F | > 100 | > 100 | > 100 | > 100 | > 100 | > 100 | > 100 | > 100 | 1.56 | > 100 | > 100 | > 100 | > 100 | > 100 | > 100 | > 100 |
| C#CCC(N)C(=O)N[C@@H](C)C(=O)O.O=C(O)C(F)(F)F (stereo not given in full) | > 100 | > 100 | > 100 | > 100 | > 100 | > 100 | > 100 | > 100 | 3.12 | > 100 | > 100 | > 100 | 50 | > 100 | > 100 | > 100 |
| C[C@H](NC(=O)[C@@H](N)CCl)C(=O)O.O=C(O)C(F)(F)F | > 100 | > 100 | 0.39 | > 100 | > 100 | > 100 | > 100 | > 100 | 0.025 | > 100 | > 100 | > 100 | 0.05 | > 100 | > 100 | > 100 |
| C[C@H](N)C(=O)N[C@@H](CCl)C(=O)O.O=C(O)C(F)(F)F | > 100 | > 100 | 0.2 | > 100 | > 100 | > 100 | > 100 | > 100 | 0.0125 | > 100 | > 100 | > 100 | 0.0125 | > 100 | > 100 | > 100 |
| C[C@H](N)C(=O)N[C@H](CCl)C(=O)O.O=C(O)C(F)(F)F | > 100 | > 100 | > 100 | > 100 | > 100 | > 100 | > 100 | > 100 | > 100 | > 100 | > 100 | > 100 | > 100 | > 100 | > 100 | > 100 |
| N[C@@H](CCl)C(=O)N[C@@H](CCl)C(=O)O.O=C(O)C(F)(F)F | 25 | 1.56 | 0.39 | 1.56 | 50 | 3.12 | 1.56 | > 100 | 0.05 | 12.5 | > 100 | 50 | 0.05 | > 100 | 12.5 | > 100 |
| C[C@@H](N)C(=O)N[C@H](CCl)C(=O)O.O=C(O)C(F)(F)F | > 100 | > 100 | > 100 | > 100 | > 100 | > 100 | > 100 | > 100 | > 100 | > 100 | > 100 | > 100 | > 100 | > 100 | > 100 | > 100 |
| C[C@@H](N)C(=O)N[C@H](C)C(=O)O.O=C(O)C(F)(F)F | > 100 | > 100 | > 100 | > 100 | > 100 | > 100 | > 100 | > 100 | > 100 | > 100 | > 100 | > 100 | > 100 | > 100 | > 100 | > 100 |
| C#CC[C@@H](NC(=O)[C@H](N)CCl)C(=O)O.O=C(O)C(F)(F)F | > 100 | > 100 | > 100 | > 100 | > 100 | > 100 | > 100 | > 100 | > 100 | > 100 | > 100 | > 100 | > 100 | > 100 | > 100 | > 100 |
| C#CC[C@H](N)C(=O)O | > 100 | > 100 | > 100 | > 100 | > 100 | > 100 | > 100 | > 100 | > 100 | > 100 | > 100 | > 100 | > 100 | > 100 | > 100 | > 100 |
| C[C@@H](NC(=O)[C@H](N)CCl)C(=O)O.O=C(O)C(F)(F)F | > 100 | > 100 | > 100 | > 100 | > 100 | > 100 | > 100 | > 100 | > 100 | > 100 | > 100 | > 100 | > 100 | > 100 | > 100 | > 100 |
| C#CC[C@@H](N)C(=O)O | > 100 | > 100 | > 100 | > 100 | > 100 | > 100 | > 100 | > 100 | > 100 | > 100 | > 100 | > 100 | 50 (≈ 442 µM) | > 100 | > 100 | > 100 |
| N[C@@H](CCl)C(=O)O | > 100 | > 100 | 3.12 (≈ 25.3 µM) | > 100 | > 100 | > 100 | 3.12 (≈ 25.3 µM) | > 100 | 25 (≈ 202 µM) | > 100 | > 100 | > 100 | 3.12 (≈ 25.3 µM) | > 100 | > 100 | > 100 |
| CSCC[C@H](N)C(=O)N[C@@H](CCl)C(=O)O.O=C(O)C(F)(F)F | 6.25 | 1.56 | 0.2 | 0.78 | 100 | 0.39 | > 100 | > 100 | 0.025 | 6.25 | > 100 | 50 | 0.025 | 50 | > 100 | > 100 |
